# Results: ChEMBL document CHEMBL1268949, “3D QSAR study, synthesis, and in vitro evaluation of (+)-5-FBVM as potential PET radioligand for the vesicular acetylcholine transporter (VAChT)” (Bioorg Med Chem, 2010)
# pKi: −log10 of the molar value.
# How the values were obtained:
# [1] = Displacement of (-)-[3H]DTG from sigma 2 receptor in rat liver membranes after 120 mins; type: cell membranes, Membrane
# [2] = biological target: Sigma non-opioid intracellular receptor 1 (Rattus norvegicus, UniProt Q9R0C9); test: Displacement of (-)-[3H]pentazocine from sigma 1 receptor in rat cortical membranes after 120 mins; type: cell membranes, Membrane
# Sigma non-opioid intracellular receptor 1, sequence (Q9R0C9 whole entry): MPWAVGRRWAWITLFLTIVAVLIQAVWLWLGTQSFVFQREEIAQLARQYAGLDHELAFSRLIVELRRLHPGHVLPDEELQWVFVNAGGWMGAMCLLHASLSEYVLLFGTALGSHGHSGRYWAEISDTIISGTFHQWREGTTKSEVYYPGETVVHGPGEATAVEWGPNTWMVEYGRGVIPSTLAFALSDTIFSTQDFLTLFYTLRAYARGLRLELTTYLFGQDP
# Method in brief: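 Radioligand displacement on rat cortical membrane homogenates with (−)-[3H]pentazocine (1070 GBq/mmol), in 50 mM TRIS–HCl pH 7.4 at room temperature. Each assay was run in triplicate at least three times, and IC50 was estimated by non-linear regression.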
# Rattus norvegicus = organism: Rattus norvegicus; test: Selectivity ratio of Ki for sigma 1 receptor in rat cortical membranes to Ki for rat VAChT; type: cell membranes; conditions: Membrane
# [3] = biological target: T1, Vesicular acetylcholine transporter (Rattus norvegicus, UniProt Q62666); test: Displacement of (-)-[3H]vesamicol from rat VAChT expressed in rat PC12 cells after 60 mins; type: cell-based, PC-12
# T1 sequence (Q62666 whole entry): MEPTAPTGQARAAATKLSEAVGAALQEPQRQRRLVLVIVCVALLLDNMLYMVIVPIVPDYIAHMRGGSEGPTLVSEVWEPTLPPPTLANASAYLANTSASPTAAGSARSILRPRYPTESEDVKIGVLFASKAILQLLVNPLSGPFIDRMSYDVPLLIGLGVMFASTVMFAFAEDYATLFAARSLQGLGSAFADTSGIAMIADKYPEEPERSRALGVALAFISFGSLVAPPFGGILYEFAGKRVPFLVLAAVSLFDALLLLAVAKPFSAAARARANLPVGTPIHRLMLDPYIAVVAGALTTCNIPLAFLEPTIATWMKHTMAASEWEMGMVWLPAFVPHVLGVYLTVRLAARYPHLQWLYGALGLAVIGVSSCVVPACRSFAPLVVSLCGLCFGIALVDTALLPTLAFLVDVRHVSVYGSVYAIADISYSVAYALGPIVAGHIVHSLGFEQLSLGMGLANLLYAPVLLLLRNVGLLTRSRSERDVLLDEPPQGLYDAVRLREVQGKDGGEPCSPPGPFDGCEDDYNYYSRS
# Method in brief: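 Displacement of (−)-[3H]vesamicol was run on homogenates of PC12 cells stably transfected with rat VAChT. (−)-Vesamicol in excess defined non-specific binding, and bound ligand was collected by filtration on a cell harvester. Triplicates, at least three times; IC50 by computational non-linear regression.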
SMILES,pKi [1],pKi [2],Ratio Ki (Rattus norvegicus),pKi [3]
O[C@H]1Cc2cccc(F)c2C[C@@H]1N1CCC(c2ccccc2)CC1,6.28,7.42,5.48,8.16
O[C@H]1Cc2cccc(OCCF)c2C[C@@H]1N1CCC(c2ccccc2)CC1,–,6.57,4.7,7.24
O[C@@H]1Cc2cccc(OCCF)c2C[C@H]1N1CCC(c2ccccc2)CC1,–,6.68,10.7,7.71
Nc1cccc2c1CC(N1CCC(c3ccccc3)CC1)C(O)C2 (racemic),–,6.19,16,7.39
O[C@@H]1Cc2cccc(I)c2C[C@H]1N1CCC(c2ccccc2)CC1 (racemic),–,6.58,17,7.80

# The next lines start with the values.
pKi [1],pKi [2],Ratio Ki (Rattus norvegicus),pKi [3],SMILES
6.64,7.88,1.21,7.96,OC1Cc2cccc(F)c2CC1N1CCC(c2ccccc2)CC1 (racemic)
6.60,8.45,0.97,8.43,O[C@@H]1Cc2cccc(F)c2C[C@H]1N1CCC(c2ccccc2)CC1
